The values that follow come from ChEMBL document CHEMBL3286264, “Discovery of novel and selective SIRT6 inhibitors” (J Med Chem, 2014).

In assay [1] the target is T1, NAD-dependent protein deacylase sirtuin-6 (Homo sapiens, UniProt Q8N6T7). Nature of the assay: Inhibition of SIRT6 (unknown origin) at 200 uM by fluorescence-based assay.
The species named for assay [2] is Homo sapiens. Nature of the assay: Selectivity ratio of IC50 for SIRT2 (unknown origin) to IC50 for SIRT6 (unknown origin). In short, it runs like this: (§1)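 Deacetylase activity measured with commercial fluorescence-based SIRT1, SIRT2 or SIRT6 kits per manufacturer's instructions. Compounds from 50 mM DMSO stocks, tested from 8 μM to 5 mM. IC50 derived by logarithmic nonlinear regression. Three independent determinations per compound.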

Assay [3] concerns the target T2, NAD-dependent protein deacetylase sirtuin-2 (Homo sapiens, UniProt Q8IXJ6).
T2 sequence (Q8IXJ6 whole entry): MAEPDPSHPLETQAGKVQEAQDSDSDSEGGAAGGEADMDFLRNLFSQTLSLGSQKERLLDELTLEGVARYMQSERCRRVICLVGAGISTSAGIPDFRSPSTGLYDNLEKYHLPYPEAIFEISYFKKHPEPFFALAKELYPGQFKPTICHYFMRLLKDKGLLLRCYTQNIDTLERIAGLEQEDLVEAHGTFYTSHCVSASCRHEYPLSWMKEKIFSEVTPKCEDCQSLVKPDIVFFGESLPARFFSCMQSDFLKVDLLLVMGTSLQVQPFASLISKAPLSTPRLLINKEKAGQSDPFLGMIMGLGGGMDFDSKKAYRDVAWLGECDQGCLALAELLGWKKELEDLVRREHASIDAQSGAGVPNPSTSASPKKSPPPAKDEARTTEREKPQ
Nature of the assay: Inhibition of SIRT2 (unknown origin). In short, it runs like this: as §1

The target in assay [4] is T3, NAD-dependent protein deacetylase sirtuin-1 (Homo sapiens, UniProt Q96EB6).
T3 sequence (Q96EB6 whole entry): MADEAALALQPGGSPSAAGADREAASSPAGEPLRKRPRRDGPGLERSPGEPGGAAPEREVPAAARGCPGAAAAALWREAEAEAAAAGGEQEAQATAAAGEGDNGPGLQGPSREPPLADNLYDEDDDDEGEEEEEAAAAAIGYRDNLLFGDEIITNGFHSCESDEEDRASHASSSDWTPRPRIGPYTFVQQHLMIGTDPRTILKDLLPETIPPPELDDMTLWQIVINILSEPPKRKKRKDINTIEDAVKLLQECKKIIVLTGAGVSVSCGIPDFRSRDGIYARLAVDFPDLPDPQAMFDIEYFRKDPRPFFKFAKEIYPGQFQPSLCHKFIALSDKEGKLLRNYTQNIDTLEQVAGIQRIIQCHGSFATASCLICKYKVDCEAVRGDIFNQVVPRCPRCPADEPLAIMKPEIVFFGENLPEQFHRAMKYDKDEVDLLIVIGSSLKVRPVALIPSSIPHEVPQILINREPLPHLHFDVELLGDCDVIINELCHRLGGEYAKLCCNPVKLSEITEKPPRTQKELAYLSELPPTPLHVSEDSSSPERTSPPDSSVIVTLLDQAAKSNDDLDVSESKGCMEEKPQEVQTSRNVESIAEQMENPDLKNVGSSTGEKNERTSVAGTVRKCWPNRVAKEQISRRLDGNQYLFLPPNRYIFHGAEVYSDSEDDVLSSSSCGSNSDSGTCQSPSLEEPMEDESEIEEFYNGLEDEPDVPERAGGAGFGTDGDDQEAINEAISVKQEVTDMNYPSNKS
Nature of the assay: Inhibition of SIRT1 (unknown origin). In short, it runs like this:
as §1

Assay [5] deals with T1, NAD-dependent protein deacylase sirtuin-6. The assay is described as follows: Inhibition of SIRT6 (unknown origin). The gist of the method: as §1
The species named for assay [6] is Homo sapiens. The assay is described as follows: Selectivity ratio of IC50 for SIRT1 (unknown origin) to IC50 for SIRT6 (unknown origin). The gist of the method: as §1
For assay [7], the system named is BXPC-3. Nature of the assay: Inhibition of PMA-induced TNF-alpha secretion in human BxPC3 cells at 100 uM incubated for overnight prior to stimulation of PMA for 24 hrs by ELISA. The assay is classed as functional. The following applies: BXPC-3, 24 h. In short, it runs like this: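 BxPC-3 cells (3 × 10^5/well) allowed to adhere 24 h, then incubated overnight with 100 μM compound or vehicle. Stimulated 24 h with 25 ng/mL PMA. TNF-α in supernatants measured by DuoSet ELISA. Expressed as % inhibition.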

In assay [8] the test system is BXPC-3. The assay is described as follows: Increase in GLUT1 expression in human BxPC3 cells at 200 uM after 6 hrs by Western blotting analysis. The assay is classed as functional, cell-based. The gist of the method:
(§2)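 BxPC-3 cells plated 4 × 10^5 per well and allowed to adhere 24 h. Treated either 24 h at the stated concentrations or for a time course at 200 μM. Lysed in Tris-HCl pH 7.5/NaCl/NP40 buffer. 30 μg protein run on 15% SDS-PAGE and transferred to PVDF. GLUT-1 and γ-tubulin detected by immunoblotting with ECL.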
(Immunoblotting shows a protein as a band on a membrane.)

Assay [9] has as its system BXPC-3. Nature of the assay: Increase in [14C]-2-deoxy-D-glucose uptake in human BxPC3 cells at 200 uM after 18 hrs by scintillation counting analysis relative to control. The assay is classed as functional. In short, it runs like this:
(§3)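 Human BxPC-3 or rat L6 cells (6 × 10^5/well) treated in triplicate for 18 h with 200 μM (final) compound in complete medium. Uptake measured with 0.5 mM 2-deoxy-D-glucose/[14C]-2-deoxy-D-glucose (0.5 μCi/well) in KRH buffer for 5 min at 37 °C. Cells lysed in 0.1% SDS for scintillation counting. Uptake in presence of cytochalasin B plus phloretin subtracted. Expressed relative to untreated.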

The target of assay [10] is T1, NAD-dependent protein deacylase sirtuin-6. The assay is described as follows: Inhibition of SIRT6 in human BxPC3 cells assessed as increase in H3K9 acetylation at 100 uM after >18 hrs by immunoblot analysis. The assay is classed as cell-based. The following applies: BXPC-3. The gist of the method:
(§4)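 BxPC-3 cells plated 4 × 10^5 per well, adhered 24 h, then given 100 μM compound or matching DMSO (final DMSO 2–6‰) for varying times. Lysates (30 μg) resolved on 15% SDS-PAGE and immunoblotted for acetyl-H3K9 and total H3 with ECL. Acetyl-H3K9 normalized to total H3 and expressed as % versus vehicle-treated cells.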

The subject of assay [11] is L6. Nature of the assay: Increase in [14C]-2-deoxy-D-glucose uptake in rat L6 cells at 200 uM after 18 hrs by scintillation counting analysis relative to control. The assay is classed as functional. In short, it runs like this:
as §3

Assay [12] has as its target T1, NAD-dependent protein deacylase sirtuin-6. Nature of the assay: Inhibition of SIRT6 in human BxPC3 cells assessed as increase in H3K9 acetylation at 100 uM after 18 hrs by immunoblot analysis. Type of assay: cell-based. The following applies: BXPC-3. In short, it runs like this:
as §4

Assay [13] relates to BXPC-3. The assay is described as follows: Increase in GLUT1 expression in human BxPC3 cell surface at 100 uM after 24 hrs by flow cytometry. Type of assay: functional, cell-based. The gist of the method:
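BxPC-3 cells plated 4 × 10^5 per well, allowed to adhere 24 h, then exposed 24 h to 100 μM compound or DMSO vehicle. Cells trypsinized, fixed 10 min in 100% methanol at −20 °C, stained with anti-GLUT-1 antibody then anti-mouse IgG2a (each 30 min, 4 °C). Analysed by flow cytometry, 10.000 events/sample.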
A general note: In flow cytometry, cells or beads pass a laser one at a time.

Assay [14] concerns BXPC-3. Nature of the assay: Increase in GLUT1 expression in human BxPC3 cells at 12.5 to 200 uM after 24 hrs by Western blotting analysis. The assay is classed as functional, cell-based. In short, it runs like this: as §2

As usually defined, the inhibition is the relative decrease from the control value, in per cent. As usually defined, the IC50 is the concentration that gives 50% inhibition.

The source made the active and inactive calls. The calls are words filed in the database; no cut-off is given here.

T1 sequence (Q8N6T7 whole entry): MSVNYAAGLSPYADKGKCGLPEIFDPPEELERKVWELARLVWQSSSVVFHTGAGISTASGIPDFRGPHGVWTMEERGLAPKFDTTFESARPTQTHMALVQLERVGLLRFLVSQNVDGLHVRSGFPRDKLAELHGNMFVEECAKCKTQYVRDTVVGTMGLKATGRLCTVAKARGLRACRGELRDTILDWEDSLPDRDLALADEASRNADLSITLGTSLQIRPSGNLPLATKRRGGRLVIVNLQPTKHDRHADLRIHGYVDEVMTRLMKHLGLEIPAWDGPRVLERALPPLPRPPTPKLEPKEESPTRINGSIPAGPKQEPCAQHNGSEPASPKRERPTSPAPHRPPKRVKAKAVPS

Turning to `CC1(CCC(=O)O)NC(=O)NC1=O` (stereo unspecified), in assay [1], the inhibition result was “inactive”.
Still for that read-out and setting: the same measure for `O=C(Nc1ccc(NS(=O)(=O)c2ccc(Oc3ccc([N+](=O)[O-])cc3)cc2)cc1)c1ccccc1`: “inactive”.
For `O=C(NCc1nc(-c2cccnc2)n[nH]1)c1cnccn1`, the inhibition in [1] came out at 12%. Further, the figures for the Ratio IC50 in assay [2] and in assay [6] were 1.71 and 1.1, respectively. The IC50 came to 2290 µM in assay [3], 1470 µM in [4] and 1340 µM in [5].
As to `COc1ccc(OCC(O)Cn2c(NCCc3ccccc3)nc3c2c(=O)[nH]c(=O)n3C)cc1` (stereo unspecified), the inhibition entry in assay [1] was “inactive”.
With `NC(=O)c1ccc[n+](CCCCCC[n+]2cccc(C(N)=O)c2)c1`, the inhibition result in assay [1] is “inactive”.
The same measure, in the same setting: the same measure for `Cc1nc(=O)c2c([nH]1)CC1CCC(C2)N1Cc1ccc2c(c1)CC(C)O2` (stereo unspecified): “inactive”.
`N=C(Nc1ccccc1)SC1CC(=O)N(c2ccc(C(=O)O)cc2)C1=O` (racemic) had an inhibition in assay [1] of 66%. Also, the results for the Ratio IC50 in [2] and in [6] were 9.63 and 19.1, respectively. In addition, the IC50 in assay [3] amounted to 1740 µM; in [4] it was 3470 µM; in assay [5], 181 µM. Testing at 100 µM in assay [7] gave an inhibition of 53%. For the same compound, the outcome in assay [8] was Active. The “fold change (FC)” value in [9] is on record as 3.09; in [11], 1.55. Further, the inhibition entry in [10] was “inactive”. In addition, the inhibition entry in assay [12] was “Active”.
With `O=c1[nH]c(=O)c2cc(S(=O)(=O)Nc3ccc(Oc4cccnc4)cc3)ccc2[nH]1`, in [1], the inhibition came to 100%. Also, the Ratio IC50 was determined as 1.07 in assay [2] and 2.96 in assay [6]. For the same compound, the IC50 in assay [3] worked out at 114 µM; in assay [4], 314 µM; in [5], 106 µM. Also, the inhibition at 100 µM in assay [7] came out at 73%. For the same compound, the results for the “fold change (FC)” value in [9] and in assay [11] were 1.3 and 1.98, respectively. In addition, in [10], the inhibition entry was “inactive”. Besides, the outcome in assay [13] and in [14] was Active. Further, the inhibition result in assay [12] was “Active”.
Take `O=c1cc(-c2ccccc2)[nH]c(=O)[nH]1`: the inhibition result in [1] was “inactive”.
Same read-out and setting: the same measure for `O=C(CSCc1ccc(Cl)c(Cl)c1)Nc1cnc(O)nc1O`: “inactive”; for `CCOc1ccc(NC2SC(=O)NC2=O)cc1` (stereo unspecified): “inactive”; for `O=C(CSc1nc[nH]n1)CSc1nc[nH]n1`: “inactive”.
The same measure, in the same setting: next, `O=C1NC(=O)C2(CCCCCC2)N1`: “inactive”.
As to `O=C(Nc1ccc(O)c(C(=O)O)c1)c1cccc(NC(=O)c2ccco2)c1`, the values for the Ratio IC50 in [2] and in assay [6] were 8.44 and 17.7, respectively. In addition, the IC50 in [3] was 751 µM; in assay [4], 1580 µM; in [5], 89 µM. In addition, the inhibition at 100 µM in assay [7] was 50%. In addition, the “fold change (FC)” value in assay [9] is 1.11; in [11], 1.2. Besides, the result in [13] and in assay [14] was Active.
